Experimental data reported in ChEMBL document CHEMBL4428026, “Discovery of New Monocarbonyl Ligustrazine-Curcumin Hybrids for Intervention of Drug-Sensitive and Drug-Resistant Lung Cancer” (J Med Chem, 2016).
Calls of active or inactive are those of the source. The rule behind the calls is not given here.

What was measured:
[1] = Antiproliferative activity against human SPC-A1 cells after 72 hrs by MTT assay; type: functional, cell-based; details: SPCA1, 72 h
Method in brief: (§1)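 Cells (A549, A549/DDP, SPC-A-1, LTEP-G-2, non-tumor bronchial epithelial HBE) were exposed in triplicate to vehicle or compound for 72 h. MTT (5 mg/mL in PBS) was then added for 4 h, formazan was dissolved in DMSO, and absorbance was read at 570 nm. IC50 values were derived from viability.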

[2] = Antiproliferative activity against human LTEP-G2 cells after 72 hrs by MTT assay; type: functional, cell-based; method in brief: as §1
[3] = Cytotoxicity against NHBE cells after 72 hrs by MTT assay; type: cell-based; details: Homo sapiens; method in brief: as §1
[4] = biological target: Thioredoxin reductase (Homo sapiens, UniProt Q16881+Q9NNW7+Q86VQ6); assay: Inhibition of thioredoxin reductase in human A549/CDDP cells by DTNB dye based microplate spectrophotometry; type: cell-based
Method in brief: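 A549 or A549/DDP cells were treated with varying compound concentrations for 24 h, then harvested, homogenized and centrifuged. Protein (50 µg) was reacted in triplicate with NADPH and DTNB in TE buffer at 37 °C for 1 h, and TNB was read at 412 nm. Activity was taken from a purified-TrxR standard curve, and IC50 was derived.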

[5] = tested on: A549; assay: Decrease in TrxR expression in human A549 cells at 2.1 to 4.2 uM after 24 hrs by Western blot method; type: functional, cell-based
Method in brief: (§2)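 Cells were plated at 1 × 10^6/well overnight, then treated 24 h with vehicle DMSO (0.1%, v/v) or compound (A549, 2.1 or 4.2 µM; A549/DDP, 0.6 or 1.2 µM). Lysis was at 4 °C. Lysates were run on SDS-PAGE (7.5% gel, 20 µg/lane) and immunoblotted with ECL detection; phospho-Akt Ser473 and phospho-ERK Thr202/Tyr204 were probed. Bands were normalized to GAPDH (TrxR, Trx) or β-actin. Three independent experiments were run.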

[6] = tested on: A549/CDDP; assay: Decrease in TrxR expression in human A549/CDDP cells at 0.6 to 1.2 uM after 24 hrs by Western blot method; type: functional, cell-based; method in brief: as §2
[7] = tested on: A549; assay: Induction of ROS generation in human A549 cells 2.1 to 4.2 uM after 60 mins by DHE staining-based fluorescence assay in presence of GSH; type: functional, cell-based
[8] = tested on: A549/CDDP; assay: Induction of ROS generation in human A549/CDDP cells 0.6 to 1.2 uM after 60 mins by DHE staining-based fluorescence assay in presence of NAC; type: functional, cell-based
[9] = tested on: A549/CDDP; assay: Induction of ROS generation in human A549/CDDP cells 0.6 to 1.2 uM after 60 mins by DHE staining-based fluorescence assay in presence of GSH; type: functional, cell-based
[10] = tested on: A549/CDDP; assay: Induction of apoptosis in human A549/CDDP cells at 0.6 to 1.2 uM after 24 hrs by annexin V-FITC/propidium iodide staining-based flow cytometry; type: functional, cell-based
Method in brief: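 Cells were seeded at 1 × 10^5/well and treated 24 h with DMSO (1%) or compound. They were then washed in PBS, stained with FITC-Annexin V and propidium iodide, and apoptotic fractions were quantified by flow cytometry.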

[11] = tested on: A549; assay: Induction of apoptosis in human A549 cells assessed as decrease in Bcl2 expression at 2.1 to 4.2 uM after 24 hrs by Western blot method; type: functional, cell-based; method in brief: as §2
[12] = tested on: A549; assay: Induction of apoptosis in human A549 cells assessed as increase in Bax expression at 2.1 to 4.2 uM after 24 hrs by Western blot method; type: functional, cell-based; method in brief: as §2
[13] = tested on: A549/CDDP; assay: Induction of apoptosis in human A549/CDDP cells assessed as increase in Bax expression at 0.6 to 1.2 uM after 24 hrs by Western blot method; type: functional, cell-based; method in brief: as §2
[14] = tested on: A549/CDDP; assay: Induction of apoptosis in human A549/CDDP cells assessed as increase in Bax to Bcl2 ratio at 0.6 to 1.2 uM after 24 hrs by Western blot method; type: functional, cell-based; method in brief: as §2
[15] = tested on: A549/CDDP; assay: Induction of apoptosis in human A549/CDDP cells assessed as increase in cleaved caspase 3 level at 0.6 to 1.2 uM after 24 hrs by Western blot method; type: functional, cell-based; method in brief: as §2
[16] = tested on: A549; assay: Induction of apoptosis in human A549 cells assessed as increase in cleaved PARP level at 2.1 to 4.2 uM after 24 hrs by Western blot method; type: functional, cell-based; method in brief: as §2
[17] = tested on: A549; assay: Effect on ERK expression in human A549 cells at 2.1 to 4.2 uM after 24 hrs by Western blot method; type: functional, cell-based; method in brief: as §2
[18] = biological target: RAC-alpha serine/threonine-protein kinase (Homo sapiens) (UniProt P31749); assay: Inhibition of Akt phosphorylation in human A549 cells at 2.1 to 4.2 uM after 24 hrs by Western blot method; type: cell-based; method in brief: as §2
Sequence of RAC-alpha serine/threonine-protein kinase (Homo sapiens) (P31749 whole entry): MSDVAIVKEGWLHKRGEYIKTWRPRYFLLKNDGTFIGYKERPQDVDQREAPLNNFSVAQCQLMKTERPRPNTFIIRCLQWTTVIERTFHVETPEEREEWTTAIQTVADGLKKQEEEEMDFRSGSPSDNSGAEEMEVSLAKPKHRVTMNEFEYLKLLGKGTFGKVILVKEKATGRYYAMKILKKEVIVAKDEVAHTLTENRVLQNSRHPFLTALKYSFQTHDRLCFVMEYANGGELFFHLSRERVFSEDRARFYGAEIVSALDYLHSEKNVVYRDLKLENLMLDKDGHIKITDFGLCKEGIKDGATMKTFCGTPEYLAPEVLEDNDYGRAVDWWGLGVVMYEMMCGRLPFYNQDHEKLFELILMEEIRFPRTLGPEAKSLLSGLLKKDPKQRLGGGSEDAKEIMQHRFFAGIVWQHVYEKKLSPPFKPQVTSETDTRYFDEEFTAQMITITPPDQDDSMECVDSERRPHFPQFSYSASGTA

[19] = biological target: RAC-alpha serine/threonine-protein kinase (Homo sapiens) (UniProt P31749); assay: Inhibition of Akt phosphorylation in human A549/CDDP cells at 0.6 to 1.2 uM after 24 hrs by Western blot method; type: cell-based; method in brief: as §2
[20] = tested on: A549; assay: Inhibition of ERK phosphorylation in human A549 cells at 2.1 to 4.2 uM after 24 hrs by Western blot method; type: cell-based; method in brief: as §2
[21] = tested on: A549/CDDP; assay: Decrease in P-gp mRNA level in human A549/CDDP cells at 0.6 to 1.2 uM after 24 hrs by RT-PCR method; type: functional, cell-based
Method in brief: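 A549/DDP cells (1 × 10^6) were treated with vehicle or 0.6 or 1.2 µM compound for 24 h. Total RNA was reverse-transcribed with oligo dT primers. ABCB1 transcripts were quantified by real-time RT-PCR relative to GAPDH and expressed as fold of the 0.1% DMSO control. Three independent experiments were run.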

[22] = Acute toxicity in ICR mouse assessed as mortality at 200 to 450 mg/kg, ip measured on day 4 to 14 post treatment; type: organism-based; details: in vivo
Method in brief: (§3)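 Male and female ICR mice (7 weeks), randomized, 10 per group, given one intraperitoneal dose at 200, 250, 300, 350, 400 or 450 mg/kg. Animals were watched for abnormal behaviour and deaths up to two weeks. Deaths were tallied at 1 h, 4 h, day 3 and days 4-14, with survival on day 14. LD50 was calculated with 95% confidence limits.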

[23] = Acute toxicity in ICR mouse assessed as mortality at 200 to 400 mg/kg, ip measured at 4 hr post treatment; type: organism-based; details: in vivo; method in brief: as §3
[24] = Acute toxicity in ICR mouse assessed as survival at 300 mg/kg, ip measured on day 14; type: organism-based; details: in vivo; method in brief: as §3
[25] = Acute toxicity in ICR mouse assessed as survival at 250 mg/kg, ip measured on day 14; type: organism-based; details: in vivo; method in brief: as §3
[26] = Toxicity in BALB/c nude mouse xenografted with human A549/CDDP cells assessed as body weight at 40 mg/kg, ip administered daily for 15 consecutive days measured on day 1 (reference value: 19.3 +/- 1.55 g); type: organism-based; details: in vivo

In the case of `COc1cc(/C=C/C(=O)/C=C/c2nc(C)c(C)nc2C)ccc1O`, the IC50 [1] is reported as 3.12 µM, the IC50 [2] is reported as 2.88 µM and the IC50 [3] is reported as 21.3 µM. For the same compound, the IC50 [4] was 1.22 µM, the Activity [5] was “Active” and the Activity [6] was “Active”. For the same compound, the Activity [7] was “inactive”, the Activity [8] was “inactive” and the Activity [9] was “inactive”. For the same compound, the Activity [10] was “Active”, the Activity [11] was “Active” and the Activity [12] was “Active”. For the same compound, the Activity [13] was “Active”, the Activity [14] was “Active” and the Activity [15] was “Active”. For the same compound, the Activity [16] was “Active”, the Activity [17] was “inactive” and the inhibition [18] was “Active”. For the same compound, the inhibition [19] was “Active”, the inhibition [20] was “Active” and the Activity [21] was “Active”. For the same compound, the Activity [22] was “Non-Toxic”, the Activity [23] was “Non-Toxic” and the survival at 14 day [24] was 50%. For the same compound, the survival at 14 day [25] was 60% and the Activity [26] was 19.9 g.
